ChEMBL document CHEMBL1154312, “Inhibition of ErbB2(Her2) expression with small molecule transcription factor mimics” (Bioorg Med Chem Lett, 2009)
Calls of active or inactive are those of the source. No cut-off for these calls is given here.

Assays:
[1] = target: Mediator of RNA polymerase II transcription subunit 23 (Homo sapiens); test: Inhibition of ESX-Med23 interaction assessed as binding affinity to Med23 (352-625) by fluorescence polarization
[2] = target: T1, ETS-related transcription factor Elf-3/Vitamin D3 receptor-interacting protein (ESX/MED23) (Homo sapiens) (UniProt Q9ULK4+P78545); test: Inhibition of ESX-Med23 interaction in human BT474 cells assessed as down regulation of ErbB2 expression after 24 hrs by Western blotting; format: cell-based; settings: BT-474
[3] = system: MCF7; test: Cytotoxicity against human MCF7 cells after 24 hrs by WST-1 assay; format: functional, cell-based; settings: MCF7, 24 h
[4] = system: SCC-25; test: Cytotoxicity against human SCC25 cells; format: functional, cell-based
[5] = system: CAL-27; test: Cytotoxicity against human CAL27 cells; format: functional, cell-based
[6] = target: T1, ETS-related transcription factor Elf-3/Vitamin D3 receptor-interacting protein (ESX/MED23) (Homo sapiens); test: Inhibition of ESX-Med23 interaction in human BT474 cells assessed as reduction in ErbB2 mRNA level after 6 hrs by qPCR relative to control; format: cell-based; settings: BT-474
Outline: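 BT-474 cells given compound in DMSO at 10 μM for 6 h; ErbB2 mRNA quantified by qPCR, normalized to GAPDH and expressed relative to DMSO; average of 16 experiments each in quadruplicate, s.e.m., Student's t-test.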

[7] = system: SK-BR-3; test: Cytotoxicity against human SK-BR-3 cells after 24 hrs by WST-1 assay; format: functional, cell-based
[8] = target: T1, ETS-related transcription factor Elf-3/Vitamin D3 receptor-interacting protein (ESX/MED23) (Homo sapiens); test: Inhibition of ESX-Med23 interaction in human SK-BR-3 cells assessed as down regulation of ErbB2 expression by Western blotting; format: cell-based
Outline: (§1)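 SkBr3 cells treated 6 h with compound in DMSO at 0.625–50 μM (comparator 10, 50 μM), DMSO control; ErbB2 protein level by Western blot.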

[9] = system: SCC-15; test: Cytotoxicity against human SCC15 cells; format: functional, cell-based
[10] = target: T1, ETS-related transcription factor Elf-3/Vitamin D3 receptor-interacting protein (ESX/MED23) (Homo sapiens); test: Inhibition of ESX-Med23 interaction in human SK-BR-3 cells assessed as down regulation of ErbB2 expression at 25 uM by Western blotting; format: cell-based
Outline: as §1

[11] = target: T1, ETS-related transcription factor Elf-3/Vitamin D3 receptor-interacting protein (ESX/MED23) (Homo sapiens); test: Inhibition of ESX-Med23 interaction in human BT474 cells assessed as down regulation of ErbB2 expression up to 50 uM by Western blotting; format: cell-based; settings: BT-474

T1 sequence (P78545 whole entry, looked up): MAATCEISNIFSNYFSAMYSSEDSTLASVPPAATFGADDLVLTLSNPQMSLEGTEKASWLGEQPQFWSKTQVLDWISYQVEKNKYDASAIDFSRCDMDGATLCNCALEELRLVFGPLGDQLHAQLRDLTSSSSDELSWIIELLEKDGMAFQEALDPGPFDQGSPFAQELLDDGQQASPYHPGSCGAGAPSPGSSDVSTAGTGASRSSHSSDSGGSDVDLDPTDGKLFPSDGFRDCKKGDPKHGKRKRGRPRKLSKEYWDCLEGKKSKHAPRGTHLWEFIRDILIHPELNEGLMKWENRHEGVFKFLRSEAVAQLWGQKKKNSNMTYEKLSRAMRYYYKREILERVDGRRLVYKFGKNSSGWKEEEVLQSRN
T1 sequence (Q9ULK4 whole entry, looked up): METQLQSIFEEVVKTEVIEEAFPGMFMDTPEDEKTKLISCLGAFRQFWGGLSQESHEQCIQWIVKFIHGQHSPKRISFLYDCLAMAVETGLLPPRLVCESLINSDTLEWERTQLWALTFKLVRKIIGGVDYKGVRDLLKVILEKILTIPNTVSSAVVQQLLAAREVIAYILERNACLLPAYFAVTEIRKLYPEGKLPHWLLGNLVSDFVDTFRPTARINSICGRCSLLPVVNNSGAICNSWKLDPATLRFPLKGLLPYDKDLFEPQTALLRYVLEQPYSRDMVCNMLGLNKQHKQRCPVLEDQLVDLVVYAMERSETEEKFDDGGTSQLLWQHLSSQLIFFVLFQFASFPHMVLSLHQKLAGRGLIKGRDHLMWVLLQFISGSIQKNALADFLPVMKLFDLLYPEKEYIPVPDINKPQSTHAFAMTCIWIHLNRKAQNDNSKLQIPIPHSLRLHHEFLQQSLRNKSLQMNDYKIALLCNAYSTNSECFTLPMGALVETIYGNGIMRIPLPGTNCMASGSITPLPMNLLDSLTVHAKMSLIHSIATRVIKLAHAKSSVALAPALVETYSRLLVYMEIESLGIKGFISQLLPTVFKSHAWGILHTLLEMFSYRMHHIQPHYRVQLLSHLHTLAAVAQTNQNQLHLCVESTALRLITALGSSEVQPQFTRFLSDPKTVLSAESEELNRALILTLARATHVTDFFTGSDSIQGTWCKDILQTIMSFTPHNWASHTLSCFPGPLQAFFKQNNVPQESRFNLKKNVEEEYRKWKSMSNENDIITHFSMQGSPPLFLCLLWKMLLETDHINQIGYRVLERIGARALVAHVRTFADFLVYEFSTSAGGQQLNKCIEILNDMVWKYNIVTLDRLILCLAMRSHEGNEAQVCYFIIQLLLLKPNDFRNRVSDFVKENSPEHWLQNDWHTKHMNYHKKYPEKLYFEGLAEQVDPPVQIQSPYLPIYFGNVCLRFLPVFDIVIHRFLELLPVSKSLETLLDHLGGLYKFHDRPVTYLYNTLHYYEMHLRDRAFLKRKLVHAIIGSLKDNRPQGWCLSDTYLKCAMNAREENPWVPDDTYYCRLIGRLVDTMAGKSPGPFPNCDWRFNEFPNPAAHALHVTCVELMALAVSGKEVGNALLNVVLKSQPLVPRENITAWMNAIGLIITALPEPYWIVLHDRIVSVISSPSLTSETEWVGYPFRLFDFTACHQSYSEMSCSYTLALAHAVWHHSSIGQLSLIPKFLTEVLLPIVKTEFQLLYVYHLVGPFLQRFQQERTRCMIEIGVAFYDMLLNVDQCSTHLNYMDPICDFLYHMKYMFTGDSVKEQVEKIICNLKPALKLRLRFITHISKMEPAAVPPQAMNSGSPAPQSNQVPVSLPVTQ

Structure (SMILES): CC(C)C[C@]1(CCO)C[C@H](CNC(=S)Nc2ccc(-c3c4ccc(=O)cc-4oc4cc(O)ccc34)c(C(=O)O)c2)ON1Cc1ccc(-c2ccccc2)cc1
- Kd [1]: 0.62 µM

Structure (SMILES): CC(C)C[C@]1(CCO)C[C@H](CNC(=S)Nc2ccc(-c3c4ccc(=O)cc-4oc4cc(O)ccc34)c(C(=O)O)c2)ON1Cc1ccc2ccccc2c1
- Kd [1]: 1 µM

Structure (SMILES): CC(C)C[C@]1(CCO)C[C@H](CN=[N+]=[N-])ON1Cc1ccc2ccccc2c1
- Activity [2]: Dose-dependent effect

Structure (SMILES): CC(C)C[C@]1(CCO)C[C@H](CNC(=S)Nc2ccc(-c3c4ccc(=O)cc-4oc4cc(O)ccc34)c(C(=O)O)c2)ON1Cc1ccccc1
- Kd [1]: 5.9 µM

Structure (SMILES): CC(C)C[C@]1(CCO)C[C@H](CN=[N+]=[N-])ON1Cc1ccc(-c2ccccc2)cc1
- IC50 [3]: 27 µM
- IC50 [4]: 19.8 µM
- IC50 [5]: 21.8 µM
- Activity [6]: Active
- IC50 ([7]; SK-BR-3, 24 h): 14 µM
- Activity [8]: Active
- Activity [2]: Dose-dependent effect
- IC50 [9]: 19.2 µM

Structure (SMILES): CC(C)C[C@]1(CCO)C[C@H](CN=[N+]=[N-])ON1Cc1ccc(C(F)(F)F)cc1
- Activity [2]: Dose-dependent effect

Structure (SMILES): CC(C)C[C@]1(CCO)C[C@H](CNC(=S)Nc2ccc(-c3c4ccc(=O)cc-4oc4cc(O)ccc34)c(C(=O)O)c2)ON1Cc1ccc(C(F)(F)F)cc1
- Kd [1]: 0.59 µM

Structure (SMILES): CC(C)C[C@]1(CCO)C[C@H](CN=[N+]=[N-])ON1Cc1ccccc1
- Activity [10]: Active
- Activity [7]: inactive
- Activity [11]: inactive
